Tests used:
Dihydrofolate reductase [1] = molecular target: T1, Dihydrofolate reductase (Rattus norvegicus, UniProt Q920D2); assay: Ability to inhibit recombinant rat liver dihydrofolate reductase.
T1 sequence (Q920D2 whole entry): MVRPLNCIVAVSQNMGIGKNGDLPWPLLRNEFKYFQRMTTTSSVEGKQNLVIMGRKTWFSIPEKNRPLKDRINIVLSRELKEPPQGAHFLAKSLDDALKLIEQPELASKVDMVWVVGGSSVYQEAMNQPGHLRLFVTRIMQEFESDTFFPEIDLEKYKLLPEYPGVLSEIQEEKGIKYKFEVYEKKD

Rattus norvegicus [2] = assay: Area under curve in male SD rats was observed after intravenous administration in rat; type: ADME, organism-based; conditions: in vivo
Outline: (§1)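 Male SD rats (233-264 g), 3 per group, given a 1 μmol/kg intravenous bolus into a tail vein in DMA:PEG400:citrate buffer (40:40:20), formulated at 2 μmol/mL. No anaesthesia. Tail-vein blood was sampled at 2, 10, 30, 60, 120, 240 and 360 min. Plasma was ethanol-precipitated and analysed by LC-MS/MS against spiked-plasma standard curves. Values are mean ± SD.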

Rattus norvegicus [3] = assay: Mean peak plasma concentration was observed after oral administration in rat; type: ADME, organism-based; parameters: route oral; conditions: in vivo
[4] = Plasma clearance was observed after intravenous administration in rat; type: ADME, organism-based; outline: as §1
Rattus norvegicus [5] = assay: Area under curve in male SD rats was observed after oral administration in rat; type: ADME, organism-based; conditions: in vivo
[6] = Oral bioavailability; type: ADME, organism-based; conditions: rat, in vivo
[7] = Time required to reach maximum concentration (Cmax) after oral administration in rat; type: ADME, organism-based; conditions: in vivo
[8] = Volume of distribution at steady state was observed after intravenous administration in rat; type: ADME, organism-based; conditions: in vivo, read-out: Vss; outline: as §1
Rattus norvegicus [9] = assay: Mean peak plasma concentration was observed after intravenous administration in rat; type: ADME, organism-based; parameters: route intravenous; conditions: in vivo; outline: as §1
Dihydrofolate reductase [10] = molecular target: T2, Dihydrofolate reductase (Homo sapiens, UniProt P00374); assay: Ability to inhibit recombinant human dihydrofolate reductase.
T2 sequence (P00374 whole entry): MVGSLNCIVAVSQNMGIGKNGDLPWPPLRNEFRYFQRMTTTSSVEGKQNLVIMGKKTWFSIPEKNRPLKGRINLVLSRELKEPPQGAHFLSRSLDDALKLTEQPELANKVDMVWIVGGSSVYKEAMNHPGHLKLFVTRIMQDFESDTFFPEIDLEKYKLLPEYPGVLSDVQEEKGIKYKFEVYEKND

[11] = Plasma half life was observed after intravenous administration in rat; type: ADME, organism-based; outline: as §1
Rattus norvegicus [12] = assay: mean peak plasma concentration was observed after intravenous administration in rat; type: ADME, organism-based; parameters: route intravenous; conditions: in vivo; outline: as §1
[13] = plasma half life was observed after intravenous administration in rat; type: ADME, organism-based
Outline: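 Male SD rats (233-264 g), three per route; 1 μmol/kg given as a tail-vein bolus in DMA:PEG400:citrate buffer (40:40:20) vehicle at 2 μmol/mL, no anaesthesia. Tail-vein blood sampled at 2, 10, 30, 60, 120, 240 and 360 min; plasma ethanol-precipitated and analysed by LC-MS/MS against spiked-plasma standard curves. Values are means ± SD, n = 3.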

[14] = time required to reach maximum concentration (Cmax) after oral administration in rat; type: ADME, organism-based; conditions: in vivo
Rattus norvegicus [15] = assay: mean peak plasma concentration was observed after oral administration in rat; type: ADME, organism-based; parameters: route oral; conditions: in vivo
[16] = plasma clearance was observed after intravenous administration in rat; type: ADME, organism-based; outline: as §1
[17] = volume of distribution at steady state was observed after intravenous administration in rat; type: ADME, organism-based; conditions: in vivo, read-out: Vss; outline: as §1

Compound	IC50 (Dihydrofolate reductase [1]) [µM]	AUC inf (Rattus norvegicus [2]) [µM·h]	Cmax (Rattus norvegicus [3]) [µM]	clearance [4] [mL/min/kg]	AUC (Rattus norvegicus [5]) [µM·h]	bioavailability [6] [%]	Tmax [7] [min]	Vd [8] [L/kg]	Cmax (Rattus norvegicus [9]) [µM]	IC50 (Dihydrofolate reductase [10]) [µM]	half-life [11] [min]	Cmax (Rattus norvegicus [12]) [µM]	half-life [13] [min]	Tmax [14] [min]	Cmax (Rattus norvegicus [15]) [µM]	clearance [16] [mL/min/kg]	Vd [17] [L/kg]
Nc1nc(N)c2nc(COC(=O)c3ccc(C(=O)N[C@@H](CCC(=O)O)C(=O)O)cc3)cnc2n1	0.12	–	–	–	–	–	–	–	–	–	–	–	–	–	–	–	–
Nc1nc(N)c2cc(COC(=O)c3ccc(C(=O)N[C@@H](CCC(=O)O)C(=O)O)cc3)ccc2n1	0.0193	1.23	0.144	15	0.384	3.4	40.2	0.42	9.17	0.125	60	–	–	–	–	–	–
CN(Cc1cnc2nc(N)nc(N)c2n1)c1ccc(C(=O)N[C@@H](CCC(=O)O)C(=O)O)cc1 [METHOTREXATE]	–	1.56	–	–	0.838	5.8	–	–	–	–	–	8.26	54	40.2	0.266	11	0.36

— ChEMBL document CHEMBL1133691 (J Med Chem, 2000)
